Test results as given in ChEMBL document CHEMBL1154037, “In vivo targeting of tumor-associated carbonic anhydrases using acetazolamide derivatives” (Bioorg Med Chem Lett, 2009).
pKd, pKi: −log10 of the molar value. The source made the active and inactive calls. The calls are words filed in the database; no cut-off is given here.

Columns and labels:
[1] = system: Mus musculus; assay: Toxicity in human SK-RC-52 cells xenografted BALB/c nu/nu mouse assessed as effect on body weight at 25 mg/kg, ip; type: organism-based; parameters: dose 25 mg/kg, route intraperitoneal; settings: in vivo
[2] = system: LS174T; assay: Antitumor activity against human LS 174T cells xenografted BALB/c nu/nu mouse assessed as inhibition of tumor growth at 25 mg/kg, ip; type: functional, organism-based; parameters: dose 25 mg/kg
Procedure, shortened: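 Balb/c nude mice with subcutaneous LS174T human colorectal xenografts, dosed i.p. at 25 mg/kg/day. Vehicle controls received saline containing 15% (v/v) DMSO i.v. Tumor growth was followed as mean tumor volume ± SE, n = 5 per group. Body weight was also tracked as % of day-1 weight.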

[3] = system: Mus musculus; assay: Drug uptake in human LS 174T cells xenografted BALB/c nu/nu mouse at 1.26 umol, iv after 1 hr; type: ADME, organism-based, LS174T; settings: in vivo
Procedure, shortened: (§1)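 Balb/c nu/nu mice carried subcutaneous LS174T tumors of about 500 mg. They received 680 µg (1.26 µmol) of fluorescent compound in the tail vein and were sacrificed 1 h or 2 h later. Fluorescence microscopy was done on 10 µm sections of tumor, muscle, heart, lung, intestine, spleen, kidney and liver. Exposures were 900 ms (1 h) and 1100 ms (2 h).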

[4] = Drug uptake in human LS 174T cells assessed as increase in fluorescence intensity at 3 uM by FACS method relative to untreated control; type: ADME, cell-based; settings: ls174t
Procedure, shortened: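 LS174T cells were incubated with fluorescein-labelled compound at 0.26 or 3 µM and analysed by flow cytometry in the FITC channel. Mean fluorescence was compared with unstained cells. Free FAM served as a dye control, and polyclonal anti-CA IX staining confirmed antigen presence.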

[5] = system: Intestine; assay: Drug uptake in human LS 174T cells xenografted BALB/c nu/nu mouse intestine at 1.26 umol, iv after 1 hr; type: ADME, organism-based, LS174T; settings: in vivo; procedure, shortened: as §1
[6] = system: Liver; assay: Drug uptake in human LS 174T cells xenografted BALB/c nu/nu mouse liver at 1.26 umol, iv after 1 hr; type: ADME, organism-based, LS174T; settings: in vivo; procedure, shortened: as §1
[7] = system: Mus musculus; assay: Drug uptake in human LS 174T cells xenografted BALB/c nu/nu mouse at 1.26 umol, iv after 2 hrs; type: ADME, organism-based, LS174T; settings: in vivo; procedure, shortened: as §1
[8] = target: T1, Carbonic anhydrase 9 (Homo sapiens, UniProt Q16790); assay: Inhibition of human CA9 catalytic domain using 4-nitrophenylacetate substrate by colorimetry
Procedure, shortened: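 CA IX esterase activity was measured colorimetrically via conversion of 4-nitrophenylacetate and reported as Ki. Line 15 was run in the presence of 10 µM mouse serum albumin.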

[9] = system: Kidney; assay: Drug uptake in human LS 174T cells xenografted BALB/c nu/nu mouse kidney at 1.26 umol, iv after 1 hr; type: ADME, organism-based, LS174T; settings: in vivo; procedure, shortened: as §1
[10] = system: Homo sapiens; assay: Antitumor activity against human SK-RC-52 cells xenografted BALB/c nu/nu mouse assessed as inhibition of tumor growth at 340 ug, iv administered as 5 weekly injection schedule for 3 consecutive weeks; type: functional, organism-based
Procedure, shortened: (§2)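 Subcutaneous xenografts in Balb/c nude mice, n = 5 per group. Dosing was 340 µg (17 mg/kg, 0.5 µmol) per injection i.v. Vehicle was saline with 15% (v/v) DMSO, and controls received vehicle alone. Read-out was tumor volume over time, given as mean ± SE.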

[11] = system: LS174T; assay: Antitumor activity against human LS 174T cells xenografted BALB/c nu/nu mouse assessed as inhibition of tumor growth at 340 ug, iv administered as 5 weekly injection schedule for 2 consecutive weeks; type: functional, organism-based; procedure, shortened: as §2
[12] = system: Blood; assay: Drug level in human LS 174T cells xenografted BALB/c nu/nu mouse blood at 0.5 umol. iv; type: ADME, cell-based, LS174T; settings: in vivo, read-out: Drug uptake
Procedure, shortened: (§3)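 A bolus i.v. injection of 340 µg (0.5 µmol) was given to tumor-bearing mice. Blood concentration was estimated immediately at the end of the bolus injection.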

[13] = system: Mus musculus; assay: Toxicity in human SK-RC-52 cells xenografted BALB/c nu/nu mouse assessed as effect on body weight at 340 ug, iv administered as 5 weekly injection schedule for 3 consecutive weeks; type: organism-based; settings: in vivo
Procedure, shortened: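 SK-RC-52 xenografted Balb/c nude mice, n = 5, given 340 µg (17 mg/kg) per injection i.v. in saline with 15% (v/v) DMSO. Body weight was monitored during therapy and expressed as % of body weight on day 1 of treatment.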

[14] = system: Blood; assay: Drug level in human SK-RC-52 cells xenografted BALB/c nu/nu mouse blood at 0.5 umol. iv; type: ADME, cell-based; settings: read-out: Drug uptake; procedure, shortened: as §3
[15] = target: T1, Carbonic anhydrase 9; assay: Binding affinity to human CA9 catalytic domain by isothermal titration calorimetry
[16] = target: Albumin (Homo sapiens, UniProt P02768); assay: Binding affinity to HSA by isothermal titration calorimetry; type: ADME
Albumin, sequence (P02768 whole entry): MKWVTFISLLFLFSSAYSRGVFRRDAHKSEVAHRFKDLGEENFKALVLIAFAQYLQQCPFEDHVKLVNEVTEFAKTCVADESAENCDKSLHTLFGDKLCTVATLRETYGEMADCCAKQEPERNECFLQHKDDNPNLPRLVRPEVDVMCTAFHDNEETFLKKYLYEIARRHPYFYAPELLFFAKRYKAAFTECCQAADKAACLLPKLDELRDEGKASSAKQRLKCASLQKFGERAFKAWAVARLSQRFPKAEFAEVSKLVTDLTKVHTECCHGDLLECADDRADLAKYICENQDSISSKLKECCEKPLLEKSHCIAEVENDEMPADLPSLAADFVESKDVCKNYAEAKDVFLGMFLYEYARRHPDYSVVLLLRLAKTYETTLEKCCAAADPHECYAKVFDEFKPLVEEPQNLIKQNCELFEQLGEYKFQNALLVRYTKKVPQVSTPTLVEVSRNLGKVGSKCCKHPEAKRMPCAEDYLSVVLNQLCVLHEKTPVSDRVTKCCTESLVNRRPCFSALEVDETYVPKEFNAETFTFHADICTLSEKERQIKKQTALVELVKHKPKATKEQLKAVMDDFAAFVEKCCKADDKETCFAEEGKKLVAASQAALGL

[17] = system: Mus musculus; assay: Toxicity in human SK-RC-52 cells xenografted BALB/c nu/nu mouse assessed as effect on body weight at 20 mg/kg, ip; type: organism-based; parameters: dose 20 mg/kg, route intraperitoneal; settings: in vivo
[18] = system: Homo sapiens; assay: Antitumor activity against human SK-RC-52 cells xenografted BALB/c nu/nu mouse assessed as inhibition of tumor growth at 20 mg/kg, ip; type: functional, organism-based; parameters: dose 20 mg/kg

O=c1[nH]cc(F)c(=O)[nH]1 [FLUOROURACIL]
Activity [1]: Toxic | Activity [2]: Active

NS(=O)(=O)c1nnc(NC(=O)c2ccc(-c3c4ccc(=O)cc-4oc4cc(O)ccc34)c(C(=O)O)c2)s1
Drug uptake [3]: Active | fold change (FC) [4]: > 10 | Drug uptake [5]: Active | Drug uptake [6]: Active | Drug uptake [7]: Active | pKi [8]: 6.66 | Drug uptake [9]: Active

NS(=O)(=O)c1nnc(NC(=O)CCC(=O)NC(CCCCNC(=O)CCCc2ccc(I)cc2)C(=O)O)s1 (stereo not drawn)
Activity [10]: Active | Activity [11]: inactive | concentration [12]: 250 µM | Activity [13]: Non-toxic | concentration [14]: 250 µM | pKd [15]: 8.49 | pKd [16]: 6.09

CCN(CC)CCNC(=O)c1c(C)[nH]c(/C=C2\C(=O)Nc3ccc(F)cc32)c1C [SUNITINIB]
Activity [17]: Non-toxic | Activity [18]: Active
